Lung fibro prol – antiproliferative effect on LL 47 fibroblasts – human, LL 47 cells, CellTiter-Glo luminescence, primary screen; AID 719, 2007; viability, % at 10 µM; LL 47 human lung fibroblast viability, ATP luminescence; stronger effect = lower value; 85,000 tested, 1.1% active;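 active = viability at or below 50% in the single dose screen; inactive = viability above 50%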;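 note: compound exposure lasted 72 h before the ATP readout; 100% = median luminescence of untreated cell-only wells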
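Times – overnight cell rest, 72 h compound treatment at 37 °C · Test system – human lung fibroblast line LL 47, low passage · Amount – 1,150 cells in each well · Controls – cell-only wells, no compound · Doses – 0.1% DMSO in all compound wells · Measured by – CellTiter-Glo luminescence · Buffer or medium – IMEM plus 15% FBS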
H69AR inhibit – proliferation blockers of H69AR lung cancer cells, primary screen, cell-based, human, 86K library; H69AR lung tumor viability, ATP luminescence, 72 h; stronger effect = lower value; viability, % at 10 µM; 85,000 tested, 6% active;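 active = viability at or below 40%; inactive = viability above 40%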;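 note: multidrug resistant small cell line overexpressing MRP-1 efflux transporter; 100% = mean luminescence of untreated control wells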
HCT116 bCat-KO – primary screen for growth suppressors in beta-catenin knockout HCT116 cells (colon tumor, human) | HCT116 beta-catenin knockout viability, CellTiter-Glo, 60 h; stronger effect = lower value | viability, % at 10 µM | 140,000 tested, 1.5% active;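 active = viability at or under a set limit, the compound median less 4 SD, cut at about 6% in these data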;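 note: 0% = Hyamine 1622 control at 20 µM and 100% = untreated cell control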
PTK2B oligo ant – antagonists of Pyk2 self-association, primary screen, Q293 cells, FERM NanoBiT luminescence, HTS. stronger effect = lower value. z-score (the deposit names both 25 µM and 10 µM). 99,000 tested, 0.83% active;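 active = Z-score of -3 or lower, scaled per plate to the spread of control and sample wells; inactive = z-score above -3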;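 note: negative z-score means lost luminescence so less FERM oligomerization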
Target sequence (Q14289 whole entry, looked up): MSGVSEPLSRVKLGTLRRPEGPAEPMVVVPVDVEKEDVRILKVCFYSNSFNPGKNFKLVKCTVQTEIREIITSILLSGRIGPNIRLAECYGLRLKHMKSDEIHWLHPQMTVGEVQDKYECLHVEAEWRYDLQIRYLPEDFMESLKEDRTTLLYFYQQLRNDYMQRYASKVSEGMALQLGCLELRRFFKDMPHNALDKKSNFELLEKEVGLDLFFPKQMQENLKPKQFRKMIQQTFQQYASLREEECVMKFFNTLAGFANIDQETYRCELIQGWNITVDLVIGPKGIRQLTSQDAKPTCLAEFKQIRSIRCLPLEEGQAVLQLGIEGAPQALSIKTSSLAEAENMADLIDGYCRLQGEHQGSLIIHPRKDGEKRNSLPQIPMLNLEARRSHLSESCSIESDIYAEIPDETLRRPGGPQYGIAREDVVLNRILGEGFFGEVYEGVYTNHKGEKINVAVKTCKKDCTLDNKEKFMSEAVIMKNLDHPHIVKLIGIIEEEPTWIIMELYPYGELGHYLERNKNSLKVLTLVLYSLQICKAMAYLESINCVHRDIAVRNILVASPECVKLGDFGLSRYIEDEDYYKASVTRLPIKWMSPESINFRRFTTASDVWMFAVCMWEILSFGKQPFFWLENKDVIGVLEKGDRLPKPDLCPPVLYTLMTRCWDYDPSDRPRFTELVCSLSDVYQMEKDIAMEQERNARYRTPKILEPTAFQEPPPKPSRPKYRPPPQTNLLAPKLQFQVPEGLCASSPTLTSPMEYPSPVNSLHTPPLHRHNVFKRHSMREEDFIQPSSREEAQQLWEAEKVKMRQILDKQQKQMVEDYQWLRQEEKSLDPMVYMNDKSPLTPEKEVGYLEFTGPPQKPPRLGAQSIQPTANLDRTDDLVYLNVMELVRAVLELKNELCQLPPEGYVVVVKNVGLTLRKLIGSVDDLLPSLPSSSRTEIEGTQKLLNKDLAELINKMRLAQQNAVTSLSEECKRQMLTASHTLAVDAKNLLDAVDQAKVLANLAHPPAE
HUVEC prolif 384 – inhibitors of HUVEC proliferation, primary screen, cell-based, 384-well; CellTiter-Glo luminescence, 72 h; stronger effect = lower value; viability, % at 10 µM (by protocol); AID 648, 2007; 86,000 tested, 1.1% active;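 active = viability at or below 30%; inactive = viability above 30%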;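 note: 100% = median luminescence of DMSO-only cell control wells on each plate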
PTEN del growth – growth suppression of PTEN-null HCT116, primary screen, cell-based, CellTiter-Glo; HCT116 PTEN-null viability, 60 h; stronger effect = lower value; viability, % at 10 µM; 140,000 tested, 1.2% active;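 active = viability at or below a set limit, 4 SD under the median of all tested compounds, cut at about 3.7% in these data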;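 note: PTEN knockout HCT116 line with beta catenin targeted HCT116 as companion control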
Active calls of the source: *. Many of the other results were omitted from the sample, so hits are more common in it than they were.

Screening CCOC(=O)c1ccc(N2Cc3ccccc3C2=N)cc1 returned HCT116 bCat-KO 93, PTK2B oligo ant -0.05 and PTEN del growth 98.
Screening O=Cc1cnc(N2CCOCC2)nc1 returned HCT116 bCat-KO 94 and PTEN del growth 95.
Screening Cc1ccc(N2C(=O)[C@@H]3C(C(=O)C(c4ccccc4)c4ccccc4)=NN[C@@H]3C2=O)cc1 returned HCT116 bCat-KO 89 and PTEN del growth 90.
For CN1CCN(c2nc(-c3ccccc3)nc3c2oc2ccccc23)CC1 the results were Lung fibro prol 84, H69AR inhibit 87, PTK2B oligo ant 0.24 and HUVEC prolif 384 24*.
`COc1ccc(CCC(=O)Nc2cc(Cl)ccc2OC)cc1` gave Lung fibro prol 91, H69AR inhibit 24*, HCT116 bCat-KO 69, PTK2B oligo ant 0.3, HUVEC prolif 384 82 and PTEN del growth 69.
For CCn1cc(C(=O)OCC(=O)Nc2ccc(S(=O)(=O)N3CCCC3)cc2)c(=O)c2ccc(C)nc21 the results were Lung fibro prol 88, H69AR inhibit 26*, HCT116 bCat-KO 98, PTK2B oligo ant -0.61, HUVEC prolif 384 91 and PTEN del growth 101.
`CCOc1ccccc1C(=O)N1CCCCC1C` (stereo not drawn) gave Lung fibro prol 93, H69AR inhibit 94, HCT116 bCat-KO 94, PTK2B oligo ant 0.31, HUVEC prolif 384 113 and PTEN del growth 95.
`COn1c(SCc2ccc(C)cc2C)nc2ccccc2c1=O` gave Lung fibro prol 93, H69AR inhibit 31*, HCT116 bCat-KO 50, PTK2B oligo ant -0.9, HUVEC prolif 384 89 and PTEN del growth 47.
Screening CC1(C)Cc2nc3sc4c(N(CCO)CCO)ncnc4c3cc2CO1 returned HCT116 bCat-KO 98, PTK2B oligo ant 0.7 and PTEN del growth 91.
COc1cc(C)c(NC(=S)Nc2ccc(Cl)c(Cl)c2)cc1OC was read as HCT116 bCat-KO 99 and PTEN del growth 90.
For O=C(COC(=O)c1cc(=O)[nH]c(=O)[nH]1)NCc1ccccc1 the results were HCT116 bCat-KO 97 and PTEN del growth 95.
COc1ccc(NC(=O)c2oc3ccccc3c2NC(=O)c2ccco2)cc1 was read as Lung fibro prol 93, H69AR inhibit 69, HCT116 bCat-KO 89, PTK2B oligo ant -3*, HUVEC prolif 384 78 and PTEN del growth 88.
Screening O=C(CN1CCN(C2CCCCC2)CC1)c1ccc2cc[nH]c2c1 returned Lung fibro prol 90, H69AR inhibit 88, HCT116 bCat-KO 87, HUVEC prolif 384 98 and PTEN del growth 98.
Screening Cc1cc(NC(=O)CSc2nnc(-c3ccc4c(c3)OCCO4)o2)no1 returned Lung fibro prol 98, H69AR inhibit 2.4*, HCT116 bCat-KO 92, PTK2B oligo ant 1.5, HUVEC prolif 384 99 and PTEN del growth 99.
Screening COc1ccc(OC)c(-c2csc(NC(=O)CSc3ccc([N+](=O)[O-])cc3)n2)c1 returned HCT116 bCat-KO 85 and PTEN del growth 75.
Screening O=C(/C=C/c1ccc([N+](=O)[O-])cc1)c1cccnc1 returned HCT116 bCat-KO 1.4*, PTK2B oligo ant -0.4 and PTEN del growth 1.6*.
Screening Cc1ccnc(NC(=O)CCCOc2cc(=O)n(C)c3ccccc23)c1 returned HCT116 bCat-KO 5.4*, PTK2B oligo ant -1.4 and PTEN del growth 2.9*.

Screening data deposited in PubChem BioAssay by several laboratories.
